# Bioassay records (PubChem)
# Hits are enriched below; roughly 1.7% of the tested compounds scored in any of these assays.
# HNF4A DNA FP = change in binding of human HNF4A to DNA, primary screen, biochemical, fluorescence polarization, FITC-DNA; AID 1224865, 2016; Hepatocyte nuclear factor 4-alpha (Homo sapiens), P41235; activity change, % at 10 µM; 1 h; hit rate 0.3% among 360,000; in the data active means activity change above about 30%, passing the limit was not always enough
# Target sequence (P41235 whole entry, looked up): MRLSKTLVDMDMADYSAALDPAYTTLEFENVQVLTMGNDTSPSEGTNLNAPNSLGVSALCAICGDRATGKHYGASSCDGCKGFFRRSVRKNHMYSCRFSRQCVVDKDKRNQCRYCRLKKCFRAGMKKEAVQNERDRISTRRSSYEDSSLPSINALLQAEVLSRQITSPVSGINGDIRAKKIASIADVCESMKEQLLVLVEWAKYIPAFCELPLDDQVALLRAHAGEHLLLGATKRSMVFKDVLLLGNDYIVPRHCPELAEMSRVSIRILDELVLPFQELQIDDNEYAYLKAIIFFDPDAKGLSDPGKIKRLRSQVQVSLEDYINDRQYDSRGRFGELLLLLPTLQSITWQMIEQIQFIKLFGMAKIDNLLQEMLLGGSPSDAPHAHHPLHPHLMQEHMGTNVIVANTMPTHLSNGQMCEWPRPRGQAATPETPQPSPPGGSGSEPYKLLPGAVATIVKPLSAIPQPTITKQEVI
# TPT1 inhibitor = Candida albicans TPT1 enzyme inhibitors, primary screen, biochemical, fluorescence polarization; tRNA 2'-phosphotransferase TPT1 (Candida albicans SC5314); recombinant caTPT1, FP RNA substrate dephosphorylation; inhibition, % at 5 µM; hit rate 0.81% among 300,000;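 active means inhibition above the mean of all tested compounds plus 3 SD, set per screening campaign, cut at about 24% in these data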
# IDE cell activ = human IDE activators in live cells, primary screen, fluorescence polarization, HEK cells, FAbeta-B substrate; Insulin-degrading enzyme (Homo sapiens), P14735; FAbeta-B cleavage; 0% vehicle, 100% cell-free pure enzyme wells; activation, % at 5.96 µM; hit rate 0.073% among 340,000;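 active means activation above the mean of all tested compounds plus 3 SD, set per screening campaign, cut at about 17% in these data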
# Rpn11 block = Rpn11 (PSMD14) deubiquitinase inhibitors, primary screen, biochemical, fluorescence polarization, uHTS. 26S proteasome non-ATPase regulatory subunit 14 (Homo sapiens), O00487. hit rate 0.59% among 360,000. inhibition, % at 20 µM. human 26S proteasome, Ub4-pepOG fluorescence polarization; 20S core pre-blocked with epoxomicin;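 active means inhibition at 20 µM, scaled to each plate's controls, above about 33%, limit read from the data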
# CSN deneddyl inh = inhibitors of CSN-mediated cullin deneddylation, primary screen, biochemical, fluorescence polarization, uHTS; hit rate 0.38% among 360,000; inhibition, % at 12.5 µM; AID 651999, 2013; Purified CSN, SCF-Nedd8-OG deneddylation; COP9 signalosome complex subunit 5 (Homo sapiens), Q92905;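 active means pattern-corrected inhibition above about 35%, with an unprinted fluorescence ratio check between 0.5 and 1.5, limit read from the data, passing the limit was not always enough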
#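 Material: human Csn5 produced in HEK293T cells; Input: enzyme 0.24 nM; Reagent: SCFSkp2-Nedd8OG substrate at 10 nM final; Dosing: 12.5 µM compound; Incubation: 90 min reaction at room temperature; Detection: fluorescence polarization of the substrate; Evaluation: % inhibition of substrate cleavage by Csn5; Control set: substrate-only high control, full reaction low control.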
# IDE inh = human IDE inhibitors in live cells, primary screen, fluorescence polarization, HEK cells, FAbetaB substrate; Insulin-degrading enzyme (Homo sapiens), P14735; FAbetaB cleavage; inhibition, % at 5.59 µM; hit rate 0.41% among 320,000; AID 434962, 2010;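 active means percent inhibition above the average of all tested compounds plus 3 SD, set per screening campaign, cut at about 16% in these data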;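 further: IDE supplied by intact live HEK cells; FP after avidin binding of uncleaved biotin substrate so inhibition keeps polarization high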
# Numbers stand for hits; . = inactive; / = no result given; ! = not active in a repeat.
SMILES,HNF4A DNA FP,TPT1 inhibitor,IDE cell activ,Rpn11 block,CSN deneddyl inh,IDE inh
CCOC(=O)C1C(=O)NC(SCC(=O)Nc2nccs2)=C(C#N)C1c1ccccc1OCC (stereo not given),.,.,.,60.8,.,.
O=C1CCC(=O)N1CCSC(=S)N1CCSCC1,.,.,.,.,.,.
CC(=O)N1CCN(c2ccc(NC(=O)c3cc4ccccc4o3)cc2)CC1,.,.,.,.,.,.
CCN(CC)C(=O)C1=C(C)N(Cc2ccc(OC)cc2)C(=O)C(CC(=O)NCCc2ccccn2)C1 (stereo not given),.,/,/,.,85,/
CCN(C(=O)COC(=O)c1c(NC(C)=O)sc(C)c1C)c1c(N)n(Cc2ccccc2)c(=O)[nH]c1=O,.,/,.,.,.,/
Cc1ccc(C(=O)Oc2oc(-c3ccccc3)nc2C=Nc2ccc(N(C)C)cc2)cc1,.,.,.,/,46.6,.
Cc1cccc2cc3c(N)c(C#N)sc3nc12,.,.,.,.,.,.
COc1ccc(-c2coc3c(C)c4oc(=O)c(CCC(=O)O)c(C)c4cc23)cc1,.,.,.,.,.,.
Cc1cc(C)cc(NC(=S)Nc2cccc3cnccc23)c1,.,/,.,.,37.1,/
O=C(O)c1ccc([N+](=O)[O-])cc1-c1cc([N+](=O)[O-])ccc1C(=O)O,.,/,.,.,.,/
O=C1c2cccc3c(O)ccc(c23)C(=O)N1Cc1ccccc1,.,.,59,.,.,.
O=C(Nc1ccc(-c2cc3ccccc3oc2=O)c(Cl)c1)c1cccnc1,.,.,.,.,38,.
O=Cc1ccc(OCc2ccc3ccccc3c2)cc1,.,.,.,.,.,.
Cc1c(S(=O)(=O)N2CCCCC2)c(=O)n(C)c(=O)n1C,.,.,.,.,63.9,.
O=CN1CCN(S(=O)(=O)c2ccc(S(=O)(=O)NC3CCCCC3)cc2)CC1,.,.,.,.,.,.
COc1ccc(NC(=O)CSc2nc3n[nH]c(C)c3c(=N)n2-c2ccc(Cl)c(C)c2)cc1OC,.,.,.,.,36,.
CC(C)c1ccccc1NC(=S)NN(Cc1ccccc1)c1ccccc1,.,.,.,.,.,.
CCCN1C(=O)/C(=C/c2c(NCCCOCC)nc3c(C)cccn3c2=O)SC1=S,50,/,.,78,38,/
CCCCn1c(SCC(=O)NC2CC2)nc2ccccc2c1=O,.,.,.,.,.,.
COc1cc(NC(C)CCCNC(C)C)c2ncccc2c1OC (stereo not given),.,/,.,.,.,/
Cc1ccc(NC(=O)c2ccc(C(C)(C)C)cc2)cc1[N+](=O)[O-],.,.,.,.,.,.
Cn1ccc2c(N(Cc3ccccc3)Cc3ccccc3)cc3c(c21)C1CCC3O1 (stereo not given),.,/,/,.,84,/
CCCCN1C[C@H](CO)Oc2cccc(F)c2S1(=O)=O,.,/,.,.,.,/
COC(=O)Cc1c(O)ccn(CCc2c[nH]c3ccccc23)c1=O,.,.,.,.,74,.
O=C(NCCCN1CCOCC1)C(=O)N/N=C/c1ccccc1,.,.,.,.,.,.
SMILES,HNF4A DNA FP,TPT1 inhibitor,IDE cell activ,Rpn11 block,CSN deneddyl inh,IDE inh
CC(C)(C)NC(=O)C1(C)CCC(=O)N1C1CCN(Cc2ccccc2)CC1 (stereo not given),.,/,/,.,86,/
CC(C)(C)NC(=S)N/N=C/c1cccnc1,.,.,.,.,.,.
CCCCCCN1C=C/C(=C\C=C(C#N)C#N)c2ccccc21,.,.,.,.,.,.
O=C(O)CCN1C(=O)c2ccc(NC(=O)CCc3ccccc3)cc2C1=O,.,.,.,.,.,.
CN(C)c1ccc(C=c2c3cc([N+](=O)[O-])ccc3n3c2cc(-c2ccccc2)[n+]3C)cc1,.,/,.,.,.,/
COc1ccc(C(C)(O)c2nc(-c3ccoc3)cs2)cc1 (stereo not given),.,/,/,.,.,/
Cc1ccc(/C=C2/SC(=S)N(C3CCCCC3)C2=O)o1,34,.,.,102,.,.
COc1ccc(S(=O)(=O)Nc2cc(S(=O)(=O)N3CCOCC3)ccc2OC)cc1,.,/,.,.,.,.
CCc1ccc(NC(=S)Nc2cccc3cnccc23)cc1,.,.,.,.,38.2,.
Cn1c(=O)c2c(nc(CN3CCN(c4ccc(F)cc4)CC3)n2CCN2CCOCC2)n(C)c1=O,75,.,.,.,.,.
CC(=O)Nc1ccc(S(=O)(=O)c2ccc(C)cc2)cc1,34.4,.,.,.,.,.
O=C1/C(=C/c2ccccn2)COc2ccccc21,.,.,.,.,.,.
Cc1ccccc1Cn1c(=N)n(CC(=O)c2ccc([N+](=O)[O-])cc2)c2ccccc21,43,.,.,/,.,.
CNC(=S)N/N=C/c1c(C)cccc1Cl,.,.,.,.,.,.
Cc1cnc(CNC(=O)c2ccc(OC3CCN(C(=O)C4CC4)CC3)cc2)cn1,40,.,.,.,.,.
CC[C@H](C)/C=C/C1=CC2=C(Cl)C(=O)[C@@]3(C)OC(=O)C(C(=O)[C@H](C)[C@@H](C)O)=C3C2=CO1,.,.,.,.,49,.
O=C1/C(=C/c2cccnc2)CCC/C1=C\c1cccnc1,/,.,/,/,/,.
CCOc1ccc(NC(=O)c2ccc(NC(=O)c3ccc(NC(N)=O)cc3)cc2)cc1,.,/,/,106,.,.
O=C(NCCCc1ccc(F)cc1)C1CCC(=O)N(CC2CCCCC2)C1 (stereo not given),.,.,.,.,.,.
CC(Sc1ccccc1)C(=O)NCCc1ccccc1 (stereo not given),.,.,.,.,50,.
CCOC(=O)C1=CN(Cc2cccc(F)c2)S(=O)(=O)N(C)C1c1ccccc1 (stereo not given),.,/,.,.,103,/
COCCn1cnnc1SCC(=O)Nc1sc2c(c1C#N)CCC2,.,/,.,.,.,.
CCCCN1C(=O)C(CC(=O)NC2CCCC2)CC(C(=O)N2CCOCC2)=C1C (stereo not given),.,/,/,.,.,/
